Test results taken from ChEMBL document CHEMBL1127826, “Inhibitors of acyl-CoA:cholesterol acyltransferase (ACAT). 7. Development of a series of substituted N-phenyl-N'-[(1-phenylcyclopentyl)methyl]ureas with enhanced hypocholesterolemic activity” (J Med Chem, 1994).
Blank lines part the entries; values can stand above or below the compound they belong to.

Key:
[1] = molecular target: T1, Acyl-CoA:cholesterol acyltransferase (Oryctolagus cuniculus, UniProt Q95214); test: Tested for in vitro inhibition against Acyl coenzyme A:cholesterol acyltransferase of intestinal microsomes in cholesterol-fed rabbits; design: species or system Microsome
T1 sequence (Q95214 whole entry): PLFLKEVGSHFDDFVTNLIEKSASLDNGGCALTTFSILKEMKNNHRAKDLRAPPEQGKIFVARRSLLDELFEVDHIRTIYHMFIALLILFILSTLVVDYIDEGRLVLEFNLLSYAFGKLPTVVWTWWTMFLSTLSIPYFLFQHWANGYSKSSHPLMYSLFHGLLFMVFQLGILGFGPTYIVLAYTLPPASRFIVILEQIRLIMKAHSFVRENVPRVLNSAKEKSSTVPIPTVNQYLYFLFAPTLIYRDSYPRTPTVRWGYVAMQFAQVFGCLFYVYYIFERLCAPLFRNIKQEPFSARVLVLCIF
Method in brief: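 Microsomes were prepared from intestine of cholesterol-fed rabbits. ACAT activity was measured using [1-14C]oleoyl-CoA as substrate. Each determination was run in triplicate.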

[2] = organism: Rattus norvegicus; test: Percent change in total cholesterol in peanut oil (5.5%) - cholic acid (0.3%) - Cholesterol (1.5%) fed rats after a single dose; assay type: functional
Method in brief: (§1)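 Male Sprague-Dawley rats (200-225 g), n=5-7/group, given a single oral dose at 4 p.m. as a suspension in 1.5% CMC/0.2% Tween-20 in water (50 mg/kg); controls received vehicle alone. The rats then had free access to chow with peanut oil, cholesterol and cholic acid. At 8 a.m. next day they were bled by cardiac puncture under ether, and serum total cholesterol was measured as % change versus controls (unpaired two-tailed t-test).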

[3] = Compound was evaluated for the distribution coefficient at pH 7.4; assay type: physicochemical; settings: octanol/water, read-out: logD
[4] = organism: Rattus norvegicus; test: Percent change in total cholesterol in peanut oil (5.5%)-, cholic acid (0.3%)-, Cholesterol (1.5%)-fed rats after a single dose.; assay type: functional; method in brief: as §1
[5] = tested on: Rattus norvegicus; test: Compound was evaluated for the percentage change in total cholesterol in peanut oil (5.5%)-cholic acid (0.3%)-cholesterol (1.5%)-fed rats at 30 mg/kg; assay type: functional
[6] = tested on: Rattus norvegicus; test: Compound was evaluated in experiment 1 for Change in High density lipoproteins at 0.3 (mg/kg) dose; assay type: functional
Method in brief: (§2)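 Chronic model in male Sprague-Dawley rats (200-225 g). Rats were fed chow with peanut oil 5.5%, cholesterol 1.5% and cholic acid ad libitum for 2 weeks. Test article was given by gavage once daily (morning) in the second week, as a CMC/Tween aqueous suspension. Blood was taken by cardiac puncture under ether 24 h after the last dose. Plasma total, HDL and nonHDL cholesterol were measured with an Abbott VP analyzer using dextran sulfate precipitation, reported as mg/dL and % change from control. Controls were cholesterol-fed rats and rats switched to chow in week 2.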

[7] = tested on: Rattus norvegicus; test: Compound was evaluated in experiment 1 for Change in High density lipoproteins at 1.0 (mg/kg) dose; assay type: functional; method in brief: as §2
[8] = tested on: Rattus norvegicus; test: Compound was evaluated in experiment 1 for Change in total cholesterol at 0.3 (mg/kg) dose; assay type: functional; method in brief: as §2
[9] = tested on: Rattus norvegicus; test: Compound was evaluated in experiment 1 for Change in total cholesterol at 1.0 (mg/kg) dose; assay type: functional; method in brief: as §2
[10] = tested on: Rattus norvegicus; test: Compound was evaluated in experiment 1 for Change in total cholesterol at 10 (mg/kg) dose; assay type: functional; method in brief: as §2
[11] = tested on: Rattus norvegicus; test: Compound was evaluated in experiment 1 for Change in total cholesterol at 3.0 (mg/kg) dose; assay type: functional; method in brief: as §2
[12] = tested on: Rattus norvegicus; test: Compound was evaluated in experiment 1 for Change in High density lipoproteins at 10 (mg/kg) dose; assay type: functional; method in brief: as §2
[13] = tested on: Rattus norvegicus; test: Compound was evaluated in experiment 1 for Change in High density lipoproteins at 3.0 (mg/kg) dose; assay type: functional; method in brief: as §2
[14] = tested on: Rattus norvegicus; test: Compound was evaluated in experiment 1 for change in non High density lipoprotein at the doses at 0.3 (mg/kg) dose; assay type: functional; method in brief: as §2
[15] = tested on: Rattus norvegicus; test: Compound was evaluated in experiment 1 for change in non High density lipoprotein at the doses at 10 (mg/kg) dose; assay type: functional; method in brief: as §2
[16] = tested on: Rattus norvegicus; test: Compound was evaluated in experiment 1 for change in non High density lipoprotein at the doses at 3.0 (mg/kg) dose; assay type: functional; method in brief: as §2
[17] = tested on: Rattus norvegicus; test: Compound was evaluated in experiment 1 for change in non High density lipoprotein at the doses at 1.0 (mg/kg) dose; assay type: functional; method in brief: as §2
[18] = tested on: Rattus norvegicus; test: Compound was evaluated in experiment 1 for High density lipoproteins at 0.3 (mg/kg) dose; assay type: functional; method in brief: as §2
[19] = tested on: Rattus norvegicus; test: Compound was evaluated in experiment 1 for High density lipoproteins at 1.0 (mg/kg) dose; assay type: functional; method in brief: as §2
[20] = tested on: Rattus norvegicus; test: Compound was evaluated in experiment 1 for High density lipoproteins at 10 (mg/kg) dose; assay type: functional; method in brief: as §2
[21] = tested on: Rattus norvegicus; test: Compound was evaluated in experiment 1 for High density lipoproteins at 3.0 (mg/kg) dose; assay type: functional; method in brief: as §2
[22] = tested on: Rattus norvegicus; test: Compound was evaluated in experiment 1 for non High density lipoproteins at 0.3 (mg/kg) dose; assay type: functional; method in brief: as §2
[23] = tested on: Rattus norvegicus; test: Compound was evaluated in experiment 1 for non High density lipoproteins at 1.0 (mg/kg) dose; assay type: functional; method in brief: as §2
[24] = tested on: Rattus norvegicus; test: Compound was evaluated in experiment 1 for non High density lipoproteins at 10 (mg/kg) dose; assay type: functional; method in brief: as §2
[25] = tested on: Rattus norvegicus; test: Compound was evaluated in experiment 1 for non High density lipoproteins at 3.0(mg/kg) dose; assay type: functional; method in brief: as §2
[26] = tested on: Rattus norvegicus; test: Compound was evaluated in experiment 1 for Total cholesterol at 0.3 (mg/kg) dose; assay type: functional; design: unit not given beside the values; method in brief: as §2
[27] = tested on: Rattus norvegicus; test: Compound was evaluated in experiment 1 for Total cholesterol at 1.0 (mg/kg) dose; assay type: functional; design: unit not given beside the values; method in brief: as §2
[28] = tested on: Rattus norvegicus; test: Compound was evaluated in experiment 1 for Total cholesterol at 10 (mg/kg) dose; assay type: functional; design: unit not given beside the values; method in brief: as §2
[29] = tested on: Rattus norvegicus; test: Compound was evaluated in experiment 1 for Total cholesterol at 3.0 (mg/kg) dose; assay type: functional; design: unit not given beside the values; method in brief: as §2

- IC50 [1]: 57 nM
SMILES: CC(C)c1cccc(C(C)C)c1NC(=O)NCC1(c2cc(C(F)(F)F)cc(C(F)(F)F)c2)CCCC1
- Delta TC [2]: -32%

- IC50 [1]: 29 nM
SMILES: CC(C)c1cccc(C(C)C)c1NC(=O)NCC1(c2ccc(Br)cc2)CCCC1
- Delta TC [2]: -59%

- IC50 [1]: 24 nM
- logD [3]: 3.61
SMILES: CC(C)c1cccc(C(C)C)c1NC(=O)NCC1(c2cccc(CC#N)c2)CCCC1
- Delta TC [4]: -31%

- IC50 [1]: 15 nM
SMILES: Cc1cccc(C2(CNC(=O)Nc3c(C(C)C)cccc3C(C)C)CCCC2)c1
- Delta TC [2]: -52%

- logD [3]: 3.55
SMILES: CC(C)c1cccc(C(C)C)c1NC(=O)NCC1(c2cccc(CN(CCO)CCO)c2)CCCC1
- Delta TC [5]: -63%
- Delta TC [4]: -33%

- IC50 [1]: 67 nM
- logD [3]: 4.87
SMILES: CC(C)c1cccc(C(C)C)c1NC(=O)NCC1(c2cccc(CN(C)C)c2)CCCC1.Cl
- Delta TC [5]: -46%
- Delta TC [4]: -44%

- IC50 [1]: 33 nM
SMILES: CC(C)c1cccc(C(C)C)c1NC(=O)NCC1(c2cccc(N(C)C)c2)CCCC1
- Delta TC [4]: -63%

- IC50 [1]: 23 nM
SMILES: COc1ccccc1C1(CNC(=O)Nc2c(C(C)C)cccc2C(C)C)CCCC1
- Delta TC [4]: -53%

- IC50 [1]: 23 nM
SMILES: CC(C)c1cccc(C(C)C)c1NC(=O)NCC1(c2ccc(F)cc2)CCCC1
- Delta TC [2]: -57%

- IC50 [1]: 50 nM
SMILES: CC(C)c1cccc(C(C)C)c1NC(=O)NCC1(c2ccc(N(C)C)cc2C(F)(F)F)CCCC1

- IC50 [1]: 66 nM
SMILES: CC(C)c1cccc(C(C)C)c1NC(=O)NCC1(c2ccc(C(F)(F)F)cc2)CCCC1
- Delta TC [2]: -39%

Further lines, the compound ahead of its results:

SMILES: CC(C)c1cccc(C(C)C)c1NC(=O)NCC1(c2ccccc2N)CCCC1
- IC50 [1]: 140 nM
- Delta TC [4]: -58%

SMILES: COC(=O)c1cccc(C2(CNC(=O)Nc3c(C(C)C)cccc3C(C)C)CCCC2)c1
- IC50 [1]: 34 nM
- Delta TC [4]: -51%

SMILES: CC(C)c1cccc(C(C)C)c1NC(=O)NCC1(c2ccc(CC(C)(C)C)cc2)CCCC1
- IC50 [1]: 159 nM
- Delta TC [2]: -53%

SMILES: CC(C)c1cccc(C(C)C)c1NC(=O)NCC1(c2ccccc2C(F)(F)F)CCCC1
- IC50 [1]: 18 nM
- Delta TC [2]: -50%

SMILES: COC(=O)c1ccc(C2(CNC(=O)Nc3c(C(C)C)cccc3C(C)C)CCCC2)cc1
- IC50 [1]: 360 nM
- Delta TC [4]: -3%

SMILES: CC(C)c1ccc(C2(CNC(=O)Nc3c(C(C)C)cccc3C(C)C)CCCC2)cc1
- IC50 [1]: 48 nM
- Delta TC [2]: -63%

SMILES: CC(C)c1cccc(C(C)C)c1NC(=O)NCC1(c2ccccc2[N+](=O)[O-])CCCC1
- IC50 [1]: 27 nM
- Delta TC [4]: -45%

SMILES: CC(C)c1cccc(C(C)C)c1NC(=O)NCC1(c2ccc([N+](=O)[O-])cc2)CCCC1
- IC50 [1]: 131 nM

SMILES: COc1ccc(C2(CNC(=O)Nc3c(C(C)C)cccc3C(C)C)CCCC2)cc1
- IC50 [1]: 31 nM
- Delta TC [4]: -41%

SMILES: CC(C)c1cccc(C(C)C)c1NC(=O)NCC1(c2cccc([N+](=O)[O-])c2)CCCC1
- IC50 [1]: 51 nM
- Delta TC [4]: -51%

SMILES: CC(C)c1cccc(C(C)C)c1NC(=O)NCC1(c2ccc(N)cc2)CCCC1
- IC50 [1]: 29 nM
- Delta TC [4]: -76%

SMILES: CC(C)c1cccc(C(C)C)c1NC(=O)NCC1(c2cccc(CN3CCOCC3)c2)CCCC1
- logD [3]: 4.37
- Change HDL -C [6]: 16%
- Change HDL -C [7]: 10%
- Change TC [8]: -24%
- Change TC [9]: -13%
- Change TC [10]: -63%
- Change TC [11]: -31%
- Delta TC [5]: -70%
- Delta TC [4]: -47%
- Change HDL -C [12]: 162%
- Change HDL -C [13]: 40%
- Change non HDL-C [14]: -26%
- Change non HDL-C [15]: -71%
- Change non HDL-C [16]: -33%
- Change non HDL-C [17]: -14%
- HDL-C [18]: 14
- HDL-C [19]: 13
- HDL-C [20]: 30
- HDL-C [21]: 16
- Non-HDL-C [22]: 224
- Non-HDL-C [23]: 260
- Non-HDL-C [24]: 84
- Non-HDL-C [25]: 202
- TC [26]: 237
- TC [27]: 273
- TC [28]: 118
- TC [29]: 218
